Measured values from ChEMBL document CHEMBL4396889, “From Inhibition to Degradation: Targeting the Antiapoptotic Protein Myeloid Cell Leukemia 1 (MCL1)” (J Med Chem, 2019).
Active and inactive are the calls of the source. The rule behind the calls is not given here.

Columns and labels:
[1] = target: T1, Protein cereblon/Induced myeloid leukemia cell differentiation protein Mcl-1 (Homo sapiens) (UniProt Q07820+Q96SW2); test: Protac activity at Cereblon/MCL1 long isoform in human OPM2 cells assessed as MCL1 long isoform level at 300 nM pre-incubated for 72 hrs followed by cycloheximide addition and measured after 30 mins by immunoblot analysis (reference value: 98%); assay type: cell-based
Summary of the method: (§1)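 Cycloheximide chase: cells were treated for 72 h with DMSO or degrader, with cycloheximide added for the final 30, 60 or 120 min. OPM2 and MM1.S cells were used, and wild-type OPM2 was compared with OPM2 CRBN-/- at 60 and 120 min. MCL1 was detected by immunoblot.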

[2] = target: T1, Protein cereblon/Induced myeloid leukemia cell differentiation protein Mcl-1 (Homo sapiens); test: Protac activity at Cereblon/MCL1 long isoform in human MM1S cells assessed as MCL1 long isoform level at 300 nM pre-incubated for 72 hrs followed by cycloheximide addition and measured after 120 mins by immunoblot analysis (reference value: 55%); assay type: cell-based; summary of the method: as §1
[3] = target: T1, Protein cereblon/Induced myeloid leukemia cell differentiation protein Mcl-1 (Homo sapiens); test: Protac activity at Cereblon/MCL1 short isoform in human OPM2 cells assessed as MCL1 short isoform abundance at 100 nM after 24 hrs by immunoblot analysis relative to control; assay type: cell-based
[4] = target: T1, Protein cereblon/Induced myeloid leukemia cell differentiation protein Mcl-1 (Homo sapiens); test: Protac activity at Cereblon/MCL1 long isoform in wild type human OPM2 cells assessed as MCL1 long isoform level at 300 nM pre-incubated for 72 hrs followed by cycloheximide addition and measured after 120 mins by immunoblot analysis (reference value: 53%); assay type: cell-based; summary of the method: as §1
[5] = target: T1, Protein cereblon/Induced myeloid leukemia cell differentiation protein Mcl-1 (Homo sapiens); test: Protac activity at Cereblon/MCL1 in human OPM2 cells assessed as protein abundance at 100 nM after 48 hrs by immunoblot analysis relative to control; assay type: cell-based
Summary of the method: (§2)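 OPM2 multiple myeloma cells, wild type or CRBN-knockout, were treated for 48 h with degrader or DMSO vehicle. MCL1 long and short isoforms were detected by immunoblot and levels compared with DMSO controls.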

[6] = target: T1, Protein cereblon/Induced myeloid leukemia cell differentiation protein Mcl-1 (Homo sapiens); test: Protac activity at Cereblon/MCL1 long isoform in human OPM2 cells assessed as MCL1 long isoform abundance at 500 nM after 24 hrs by immunoblot analysis relative to control; assay type: cell-based
OPM-2 [7] = test: Cytotoxicity against CRBN-/- human OPM2 cells assessed as reduction in cell viability at 50 to 10000 nM after 48 hrs by CellTiter-96 Cell Viability Assay; assay type: cell-based; conditions: opm-2, 48 h, 10 µM
[8] = target: T1, Protein cereblon/Induced myeloid leukemia cell differentiation protein Mcl-1 (Homo sapiens); test: Protac activity at Cereblon/MCL1 long isoform in wild type human OPM2 cells at 500 nM after 48 hrs by immunoblot analysis relative to control; assay type: cell-based; summary of the method: as §2
[9] = target: T1, Protein cereblon/Induced myeloid leukemia cell differentiation protein Mcl-1 (Homo sapiens); test: Protac activity at Cereblon/MCL1 in human OPM2 cells assessed as protein abundance at 250 nM after 48 hrs by immunoblot analysis relative to control; assay type: cell-based; summary of the method: as §2
[10] = target: T1, Protein cereblon/Induced myeloid leukemia cell differentiation protein Mcl-1 (Homo sapiens); test: Protac activity at Cereblon/MCL1 long isoform in human OPM2 cells assessed as MCL1 long isoform abundance at 50 nM after 24 hrs by immunoblot analysis relative to control; assay type: cell-based
[11] = target: T1, Protein cereblon/Induced myeloid leukemia cell differentiation protein Mcl-1 (Homo sapiens); test: Protac activity at Cereblon/MCL1 in human OPM2 cells at 500 nM after 3 hrs in presence of proteasome inhibitor bortezomib by immunoblot analysis; assay type: cell-based
Summary of the method: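 OPM2 cells were treated for 3 h with DMSO, degrader and/or the proteasome inhibitor bortezomib, then immunoblotted for MCL1.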

[12] = target: T1, Protein cereblon/Induced myeloid leukemia cell differentiation protein Mcl-1 (Homo sapiens); test: Protac activity at Cereblon/MCL1 short isoform in wild type human OPM2 cells assessed as MCL1 short isoform level at 300 nM pre-incubated for 72 hrs followed by cycloheximide addition and measured after 120 mins by immunoblot analysis (reference value: 14%); assay type: cell-based
Summary of the method: (§3)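 OPM2 wild-type and OPM2 CRBN-/- cells were treated for 72 h with compound or DMSO, with cycloheximide present for the final 60 or 120 min. MCL1 was detected by immunoblot.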

[13] = target: T1, Protein cereblon/Induced myeloid leukemia cell differentiation protein Mcl-1 (Homo sapiens); test: Protac activity at Cereblon/MCL1 short isoform in human OPM2 cells assessed as MCL1 short isoform abundance at 50 nM after 24 hrs by immunoblot analysis relative to control; assay type: cell-based
[14] = target: T1, Protein cereblon/Induced myeloid leukemia cell differentiation protein Mcl-1 (Homo sapiens); test: Protac activity at Cereblon/MCL1 short isoform in human MM1S cells assessed as MCL1 short isoform level at 300 nM pre-incubated for 72 hrs followed by cycloheximide addition and measured after 30 mins by immunoblot analysis (reference value: 100%); assay type: cell-based; summary of the method: as §1
[15] = target: T2, Induced myeloid leukemia cell differentiation protein Mcl-1 (Homo sapiens, UniProt Q07820); test: Induction of MCL1 short isoform degradation in CRBN-/- human OPM2 cells assessed as protein abundance at 50 nM after 48 hrs by immunoblot analysis relative to control; assay type: cell-based; summary of the method: as §2
[16] = target: T1, Protein cereblon/Induced myeloid leukemia cell differentiation protein Mcl-1 (Homo sapiens); test: Protac activity at Cereblon/MCL1 short isoform in wild type human OPM2 cells assessed as MCL1 short isoform abundance at 250 nM after 48 hrs by immunoblot analysis relative to control; assay type: cell-based
Summary of the method: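 OPM2 wild-type cells, run alongside the CRBN-/- line, were treated for 48 h with compound or DMSO. The MCL1 long and short isoforms were then measured by immunoblot against the DMSO control.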

[17] = target: T1, Protein cereblon/Induced myeloid leukemia cell differentiation protein Mcl-1 (Homo sapiens); test: Protac activity at Cereblon/MCL1 long isoform in wild type human OPM2 cells at 250 nM after 48 hrs by immunoblot analysis relative to control; assay type: cell-based; summary of the method: as §2
[18] = target: T1, Protein cereblon/Induced myeloid leukemia cell differentiation protein Mcl-1 (Homo sapiens); test: Protac activity at Cereblon/MCL1 long isoform in human MM1S cells assessed as MCL1 long isoform level at 300 nM pre-incubated for 72 hrs followed by cycloheximide addition and measured after 30 mins by immunoblot analysis (reference value: 96%); assay type: cell-based; summary of the method: as §1
[19] = target: T1, Protein cereblon/Induced myeloid leukemia cell differentiation protein Mcl-1 (Homo sapiens); test: Protac activity at Cereblon/MCL1 in human OPM2 cell lysate assessed as induction of MCL1 polyubiquitination incubated for 3 hrs by SDS-PAGE/immunoblot analysis; assay type: subcellular
Summary of the method: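 In vitro ubiquitinylation reactions; the target (MCL1 or BRD4) was then immunoprecipitated and the immunoprecipitate immunoblotted for ubiquitin.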

[20] = target: T1, Protein cereblon/Induced myeloid leukemia cell differentiation protein Mcl-1 (Homo sapiens); test: Protac activity at Cereblon/MCL1 long isoform in human OPM2 cells assessed as MCL1 long isoform level at 300 nM pre-incubated for 72 hrs followed by cycloheximide addition and measured after 120 mins by immunoblot analysis (reference value: 58%); assay type: cell-based; summary of the method: as §1
[21] = target: T2, Induced myeloid leukemia cell differentiation protein Mcl-1; test: Induction of MCL1 long isoform degradation in CRBN-/- human OPM2 cells assessed as protein abundance at 50 nM after 48 hrs by immunoblot analysis relative to control; assay type: cell-based; summary of the method: as §2
[22] = target: T1, Protein cereblon/Induced myeloid leukemia cell differentiation protein Mcl-1 (Homo sapiens); test: Protac activity at Cereblon/MCL1 long isoform in human OPM2 cells assessed as MCL1 long isoform level at 300 nM pre-incubated for 72 hrs followed by cycloheximide addition and measured after 60 mins by immunoblot analysis (reference value: 84%); assay type: cell-based; summary of the method: as §1
[23] = target: T2, Induced myeloid leukemia cell differentiation protein Mcl-1; test: Induction of MCL1 short isoform degradation in CRBN-/- human OPM2 cells assessed as protein abundance at 100 nM after 48 hrs by immunoblot analysis relative to control; assay type: cell-based; summary of the method: as §2
OPM-2 [24] = test: Induction of apoptosis in wild type human OPM2 cells assessed as cleaved caspase-3 at 500 nM after 24 hrs in presence of 1% FBS by immunoblot analysis (reference value: 80%); assay type: functional
OPM-2 [25] = test: Induction of apoptosis in wild type human OPM2 cells assessed as cleaved caspase-3 at 250 nM after 24 hrs in presence of 1% FBS by immunoblot analysis (reference value: 92%); assay type: functional
[26] = target: T1, Protein cereblon/Induced myeloid leukemia cell differentiation protein Mcl-1 (Homo sapiens); test: Protac activity at Cereblon/MCL1 long isoform in human OPM2 cells assessed as MCL1 long isoform abundance at 250 nM after 24 hrs by immunoblot analysis relative to control; assay type: cell-based
[27] = target: T1, Protein cereblon/Induced myeloid leukemia cell differentiation protein Mcl-1 (Homo sapiens); test: Protac activity at Cereblon/MCL1 short isoform in wild type human OPM2 cells assessed as MCL1 short isoform level at 300 nM pre-incubated for 72 hrs followed by cycloheximide addition and measured after 60 mins by immunoblot analysis (reference value: 64%); assay type: cell-based; summary of the method: as §3

T1 sequence (Q07820 whole entry, looked up, canonical isoform): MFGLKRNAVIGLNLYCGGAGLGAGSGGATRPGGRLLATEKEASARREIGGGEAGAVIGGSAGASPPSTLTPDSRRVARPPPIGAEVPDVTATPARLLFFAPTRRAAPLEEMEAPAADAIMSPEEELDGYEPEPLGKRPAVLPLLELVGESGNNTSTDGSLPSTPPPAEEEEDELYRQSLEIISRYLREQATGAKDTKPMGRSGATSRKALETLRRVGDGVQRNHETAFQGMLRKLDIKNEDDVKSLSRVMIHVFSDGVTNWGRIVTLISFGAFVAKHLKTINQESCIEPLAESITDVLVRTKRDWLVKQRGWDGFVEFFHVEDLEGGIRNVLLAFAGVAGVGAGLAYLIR
T1 sequence (Q96SW2 whole entry, looked up, canonical isoform): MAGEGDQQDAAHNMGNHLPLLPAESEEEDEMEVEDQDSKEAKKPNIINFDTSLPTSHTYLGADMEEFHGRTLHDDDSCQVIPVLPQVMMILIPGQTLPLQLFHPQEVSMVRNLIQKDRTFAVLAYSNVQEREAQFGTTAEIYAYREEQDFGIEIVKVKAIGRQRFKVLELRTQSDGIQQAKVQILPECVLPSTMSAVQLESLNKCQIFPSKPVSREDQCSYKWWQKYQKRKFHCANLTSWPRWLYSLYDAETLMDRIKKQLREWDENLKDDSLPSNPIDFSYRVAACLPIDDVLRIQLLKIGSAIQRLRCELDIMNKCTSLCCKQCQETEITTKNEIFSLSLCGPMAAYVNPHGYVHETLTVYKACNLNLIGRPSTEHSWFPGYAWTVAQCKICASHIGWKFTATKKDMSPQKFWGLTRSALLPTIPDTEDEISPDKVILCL
T2 sequence (Q07820 whole entry, canonical isoform): as the sequence (Q07820 whole entry, looked up, canonical isoform) above

Activity [1]: 88% | Activity [2]: 40% | Activity [3]: 59% | Activity [4]: 16% | Activity [5]: 63% | Activity [6]: 55% | Activity [8]: 50% | Activity [9]: 63% | Activity [10]: 97% | Activity [11]: inactive | Activity [12]: 2% | Activity [13]: 96% | Activity [14]: 74% | Activity [15]: 100% | Activity [16]: 47% | Activity [17]: 70% | Activity [18]: 90% | Activity [19]: Active | Activity [20]: 24% | Activity [21]: 100% | Activity [22]: 58% | Activity [23]: 100% | Activity [26]: 73% | Activity [27]: 14%
Structure (SMILES): Cc1nn(C)c(COc2ccc(N3CCN(S(=O)(=O)N(C)C)CC3)cc2)c1-c1cccc2c(CCCOc3cccc4ccccc34)c(C(=O)O)n(CCN3CCN(C(=O)COc4cccc5c4C(=O)N(C4CCC(=O)NC4=O)C5=O)CC3)c12 (configuration not stated)
Activity (OPM-2 [7]): Toxic | Activity (OPM-2 [24]): 326% | Activity (OPM-2 [25]): 197%
